ChEMBL document CHEMBL1123096, “Alpha-adrenoreceptor reagents. 3. Synthesis of some 2-substituted 1,4-benzodioxans as selective presynaptic alpha 2-adrenoreceptor antagonists” (J Med Chem, 1985)

Experiments:
[1] = molecular target: T1, Adrenergic receptor alpha-1 (Rattus norvegicus, UniProt P15823+P23944+P43140); test: Alpha-1 adrenergic receptor antagonist activity in a rat anococcygeus. Values ranges from 5.37-5.48; assay type: functional
T1 sequence (P15823 whole entry): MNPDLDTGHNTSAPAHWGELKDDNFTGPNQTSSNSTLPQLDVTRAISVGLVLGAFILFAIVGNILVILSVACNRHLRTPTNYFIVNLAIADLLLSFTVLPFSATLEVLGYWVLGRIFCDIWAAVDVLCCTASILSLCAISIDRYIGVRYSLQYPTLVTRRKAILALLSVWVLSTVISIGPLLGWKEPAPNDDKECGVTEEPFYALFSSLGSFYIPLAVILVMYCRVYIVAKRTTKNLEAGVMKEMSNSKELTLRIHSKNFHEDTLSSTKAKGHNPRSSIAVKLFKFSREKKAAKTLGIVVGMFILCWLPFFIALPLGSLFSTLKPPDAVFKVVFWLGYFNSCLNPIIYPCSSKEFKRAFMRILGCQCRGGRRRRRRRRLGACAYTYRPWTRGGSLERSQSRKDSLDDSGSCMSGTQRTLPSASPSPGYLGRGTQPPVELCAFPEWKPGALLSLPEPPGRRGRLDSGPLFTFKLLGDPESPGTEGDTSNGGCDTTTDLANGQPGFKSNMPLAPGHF
T1 sequence (P23944 whole entry): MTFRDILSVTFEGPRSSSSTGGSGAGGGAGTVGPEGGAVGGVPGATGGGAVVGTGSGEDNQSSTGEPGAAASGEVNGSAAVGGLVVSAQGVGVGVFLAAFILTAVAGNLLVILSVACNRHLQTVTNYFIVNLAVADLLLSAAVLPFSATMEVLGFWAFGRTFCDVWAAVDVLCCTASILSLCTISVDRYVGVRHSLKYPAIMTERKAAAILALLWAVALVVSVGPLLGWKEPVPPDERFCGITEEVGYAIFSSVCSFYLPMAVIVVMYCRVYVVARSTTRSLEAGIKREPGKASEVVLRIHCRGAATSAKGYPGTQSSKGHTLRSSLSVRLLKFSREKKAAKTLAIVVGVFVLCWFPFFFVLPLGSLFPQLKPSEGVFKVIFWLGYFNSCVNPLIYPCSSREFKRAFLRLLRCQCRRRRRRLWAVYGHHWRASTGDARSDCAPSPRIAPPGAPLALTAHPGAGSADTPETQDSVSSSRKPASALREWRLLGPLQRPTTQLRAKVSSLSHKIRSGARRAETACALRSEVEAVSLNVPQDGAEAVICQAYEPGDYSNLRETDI
T1 sequence (P43140 whole entry): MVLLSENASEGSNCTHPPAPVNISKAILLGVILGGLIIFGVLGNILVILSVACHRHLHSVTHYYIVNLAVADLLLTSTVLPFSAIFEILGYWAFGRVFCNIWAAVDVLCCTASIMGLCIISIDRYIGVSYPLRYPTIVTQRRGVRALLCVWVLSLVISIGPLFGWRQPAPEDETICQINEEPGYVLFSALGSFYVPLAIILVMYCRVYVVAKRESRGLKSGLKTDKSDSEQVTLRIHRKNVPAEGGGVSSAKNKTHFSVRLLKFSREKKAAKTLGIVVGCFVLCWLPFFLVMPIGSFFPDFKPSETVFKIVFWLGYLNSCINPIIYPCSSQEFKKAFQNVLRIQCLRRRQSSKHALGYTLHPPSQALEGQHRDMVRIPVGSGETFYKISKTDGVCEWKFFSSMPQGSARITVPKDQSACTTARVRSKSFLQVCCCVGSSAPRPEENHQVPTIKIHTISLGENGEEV

[2] = molecular target: T2, Adrenergic receptor alpha-2 (Rattus norvegicus, UniProt P22086+P19328+P22909); test: Alpha-2 adrenergic receptor antagonist activity in a rat vas deferens assay. Values ranges from 8.00-8.47; assay type: functional, tissue-based
T2 sequence (P22086 whole entry): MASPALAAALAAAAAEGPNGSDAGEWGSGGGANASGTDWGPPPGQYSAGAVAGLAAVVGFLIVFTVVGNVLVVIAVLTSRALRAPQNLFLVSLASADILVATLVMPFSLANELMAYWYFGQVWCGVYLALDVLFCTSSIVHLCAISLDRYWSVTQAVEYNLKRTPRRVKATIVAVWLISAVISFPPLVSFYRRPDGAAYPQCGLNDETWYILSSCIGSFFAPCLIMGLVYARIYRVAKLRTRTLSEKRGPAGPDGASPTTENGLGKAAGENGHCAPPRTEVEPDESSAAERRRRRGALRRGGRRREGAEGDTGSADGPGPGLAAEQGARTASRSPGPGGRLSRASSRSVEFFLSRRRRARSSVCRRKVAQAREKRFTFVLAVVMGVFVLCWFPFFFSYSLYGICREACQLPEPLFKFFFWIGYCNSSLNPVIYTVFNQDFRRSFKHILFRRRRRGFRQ
T2 sequence (P19328 whole entry): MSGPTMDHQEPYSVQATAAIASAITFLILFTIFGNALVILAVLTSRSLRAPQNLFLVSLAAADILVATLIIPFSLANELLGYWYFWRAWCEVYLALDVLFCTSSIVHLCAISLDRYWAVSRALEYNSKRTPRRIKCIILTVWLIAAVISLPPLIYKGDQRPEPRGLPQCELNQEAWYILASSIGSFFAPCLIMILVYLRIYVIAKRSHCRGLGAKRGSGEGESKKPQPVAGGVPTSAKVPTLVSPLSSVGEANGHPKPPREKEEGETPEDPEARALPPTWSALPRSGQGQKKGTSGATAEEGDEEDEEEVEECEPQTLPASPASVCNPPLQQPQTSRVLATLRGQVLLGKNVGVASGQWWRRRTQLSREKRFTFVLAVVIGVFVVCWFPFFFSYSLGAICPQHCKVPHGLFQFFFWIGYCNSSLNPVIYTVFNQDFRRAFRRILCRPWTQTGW
T2 sequence (P22909 whole entry): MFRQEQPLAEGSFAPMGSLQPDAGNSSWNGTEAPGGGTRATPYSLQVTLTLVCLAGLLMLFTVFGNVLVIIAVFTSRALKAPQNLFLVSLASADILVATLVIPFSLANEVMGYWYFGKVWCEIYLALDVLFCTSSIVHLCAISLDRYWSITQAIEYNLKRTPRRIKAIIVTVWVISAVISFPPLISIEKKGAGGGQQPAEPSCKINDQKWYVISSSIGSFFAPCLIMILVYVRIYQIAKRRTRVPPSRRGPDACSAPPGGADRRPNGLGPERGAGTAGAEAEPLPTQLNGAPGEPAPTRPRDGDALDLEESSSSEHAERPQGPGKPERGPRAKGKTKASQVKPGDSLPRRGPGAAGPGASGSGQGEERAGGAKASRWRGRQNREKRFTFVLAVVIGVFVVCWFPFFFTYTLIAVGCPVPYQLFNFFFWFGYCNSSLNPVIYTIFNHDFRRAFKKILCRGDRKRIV
In short: (§1)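 pA2 at presynaptic α2-adrenoreceptors in field-stimulated rat vas deferens. Tissue was held in Krebs solution (NaCl 118 mM, KCl 4.7 mM, CaCl2 2.5 mM, KH2PO4 1.2 mM, MgSO4 0.6 mM, NaHCO3 25 mM, dextrose 11.1 mM) gassed with 95% O2/5% CO2 at 30 °C. Stimulation was 3-ms pulses, 40 V, 0.1 Hz, with contractions recorded isometrically. Twitches were inhibited by clonidine (110 nM).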

[3] = molecular target: T3, Adrenergic receptor alpha-1 (Rattus norvegicus) (UniProt P15823+P23944+P43140); test: post-synaptic antagonist activity towards alpha-1 adrenergic receptor was determined. Concentration giving a dose response to phenylephrine (idazoxan=1) was reported.; assay type: functional
In short: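 Rat anococcygeus, postsynaptic α1 antagonism. At least five phenylephrine concentration–response curves were run alone, then at least four with the antagonist present.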

[4] = molecular target: T4, Adrenergic receptor alpha-2 (Rattus norvegicus) (UniProt P22086+P19328+P22909); test: Alpha-2 adrenergic receptor antagonist activity compared to idazoxan; assay type: functional
In short: (§2)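 Vas deferens from rat or mouse; the mouse tissue was in Mg-free Krebs at 30 °C under 0.5 g tension, stimulated at 0.1 Hz, 3 ms, 100–140 V, giving a twitch of about 100 mg. […] Standard curves were run before and after the test curve.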

[5] = molecular target: T3, Adrenergic receptor alpha-1 (Rattus norvegicus); test: Alpha-1 adrenergic receptor binding activity relative to idazoxan.; assay type: protein assay
[6] = molecular target: Adrenergic receptor alpha (Rattus norvegicus) (UniProt P15823+P23944+P43140+P22086+P19328+P22909); test: Selectivity as ratio […] against alpha-2 receptor to that of alpha-1 receptor.; assay type: protein assay
[7] = molecular target: T4, Adrenergic receptor alpha-2 (Rattus norvegicus); test: Presynaptic antagonist activity towards alpha-2 adrenergic receptor.; assay type: functional; in short: as §2
[8] = molecular target: T2, Adrenergic receptor alpha-2; test: Alpha-2 adrenergic receptor antagonist activity in a rat vas deferens assay. Values ranges from […]; assay type: functional, tissue-based; in short: as §1
[9] = molecular target: T1, Adrenergic receptor alpha-1; test: Alpha-1 adrenergic receptor antagonist activity in a rat anococcygeus. Values ranges from 5.84-6.31; assay type: functional
[10] = molecular target: T1, Adrenergic receptor alpha-1; test: Alpha-1 antagonist activity in a rat anococcygeus. Values ranges from 6.6-7.23; assay type: functional
[11] = molecular target: T2, Adrenergic receptor alpha-2; test: Alpha-2 adrenergic receptor antagonist activity in a rat vas deferens assay. Values ranges from 9.30-9.52; assay type: functional, tissue-based; in short: as §1
[12] = molecular target: T1, Adrenergic receptor alpha-1; test: Alpha-1 adrenergic receptor antagonist activity in a rat anococcygeus. Values ranges from 6.35-6.88; assay type: functional
[13] = molecular target: T2, Adrenergic receptor alpha-2; test: Alpha-2 adrenergic receptor antagonist activity in a rat vas deferens assay. Values ranges from 8.74-9.17; assay type: functional; in short: as §1
[14] = molecular target: T2, Adrenergic receptor alpha-2; test: Alpha-2 adrenergic receptor antagonist activity in a rat vas deferens assay. Values ranges from 8.31-8.44; assay type: functional; in short: as §1
[15] = molecular target: T1, Adrenergic receptor alpha-1; test: Alpha-1 adrenergic receptor antagonist activity in a rat anococcygeus. Values ranges from 6.63-6.78; assay type: functional
[16] = molecular target: T2, Adrenergic receptor alpha-2; test: Alpha-2 adrenergic receptor antagonist activity in a rat vas deferens assay. Values ranges from 7.80-8.14; assay type: functional, tissue-based
[17] = molecular target: T1, Adrenergic receptor alpha-1; test: Alpha-1 adrenergic receptor antagonist activity in a rat anococcygeus. Values ranges from 5.19-5.44; assay type: functional
[18] = molecular target: T3, Adrenergic receptor alpha-1 (Rattus norvegicus); test: post-synaptic antagonist activity towards adrenergic receptor was determined. Concentration giving a dose response to phenylephrine (idazoxan=1) was reported.; assay type: functional
In short: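 The agonist was phenylephrine, tested on isolated rat anococcygeus under 0.5 g initial tension. At least five phenylephrine dose-response curves were run alone, then at least four in the presence of the analogue.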

SMILES | pA2 [1] | pA2 [2] | Postsynaptic antagonist [3] | Relative potency [4] | Relative potency [5] | Ratio [6] | potency relative to idazoxan [7] | pA2 [8] | pA2 [9] | pA2 [10] | pA2 [11] | pA2 [12] | pA2 [13] | pA2 [14] | pA2 [15] | pA2 [16] | pA2 [17] | Postsynaptic antagonist [18]
C=C(C)C1(C2=NCCN2)COc2ccccc2O1.Cl (configuration not stated) | 5.42 | 8.21 | 0.07 | 0.5 | 0.1 | 5.7 | 0.4 |  |  |  |  |  |  |  |  |  |  | 
CC(C)OC1(C2=NCCN2)COc2ccccc2O1 (configuration not stated) |  |  | 0.6 | 1.5 | 0.5 | 1.6 | 1 | 8.67 | 6.01 |  |  |  |  |  |  |  |  | 
COC1(C2=NCCN2)COc2ccccc2O1 (configuration not stated) |  |  | 4 | 8.1 | 4 | 2.8 | 11 |  |  | 6.91 | 9.41 |  |  |  |  |  |  | 
CC1(C2=NCCN2)COc2ccccc2O1.Cl (configuration not stated) |  |  |  | 0.3 | 0.1 | 2.4 | 0.67 |  |  |  |  |  |  |  |  | 8.14 | 5.44 | 0.28

The next lines start with results.

pA2 [1] | pA2 [2] | Postsynaptic antagonist [3] | Relative potency [4] | Relative potency [5] | Ratio [6] | potency relative to idazoxan [7] | pA2 [8] | pA2 [9] | pA2 [10] | pA2 [11] | pA2 [12] | pA2 [13] | pA2 [14] | pA2 [15] | SMILES | pA2 [16] | pA2 [17] | Postsynaptic antagonist [18]
 |  | 3.2 | 2.6 | 1.7 | 1.5 | 4.8 |  |  |  |  | 6.56 | 8.92 |  |  | CCCC1(C2=NCCN2)COc2ccccc2O1 (configuration not stated) |  |  | 
 |  | 2.2 | 0.7 | 2.4 | 0.7 | 1.6 |  |  |  |  |  |  | 8.37 | 6.7 | CCCCOC1(C2=NCCN2)COc2ccccc2O1 (configuration not stated) |  |  | 
